Screening data (PubChem)
Most compounds without a hit are left out; they make up all but 2.7% or so of the library.
Yeast life ext: yeast lifespan extension. S. cerevisiae growth with nicotinamide, OD615; deaD strain in restrictive glucose medium. inhibition of the nicotinamide effect, % at 10 µM. actives 0.68% (n = 130,000);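 active = inhibition above a set limit, placed 3 SD over the median of all compounds, cut at about 26% in these data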
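assay system = DeaD-strain S. cerevisiae | buffer or medium = restrictive glucose medium | reagent = 1.5 mM nicotinamide | compound = 10 µM single point, 0.25% DMSO | incubation = 48 h compound exposure at 30 °C, humidified | signal = OD615 measurement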
Yeast growth inh: reduces growth of yeast BB579 in restrictive medium | S. cerevisiae BB579 growth, OD615, 48 h | inhibition, % at 10 µM | actives 0.51% (n = 140,000) | AID 804;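 active = inhibition above a set limit, 3 SD over the mean compound inhibition, cut at about 44% in these data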
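Assay system: S. cerevisiae DeaD strain BB579 yeast. Medium: CSMM-D restrictive synthetic medium containing dextrose (glucose). Times: 4 h cell preincubation, 48 h compound exposure, 30 °C humidified. Signal: OD615 turbidity measurement. Benchmarks: positive control amphotericin B 10 µg/mL.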
RAM network inh: blocks the yeast RAM network. actives 1.8% (n = 190,000). inhibition, % at 50 µM. AID 868. S. cerevisiae dse1pr::URA3 reporter, 5-FOA growth OD615, 2 d; analog-sensitive cbk1-as2 kinase mutant strain;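 active = inhibition above a set limit, 3 SD over mean compound inhibition, cut at about 8.4% in these data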;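 also: inhibition rescues growth on 5-FOA so higher OD means more RAM inhibition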
SDO1 yeast rescue: restores growth of sdo1-depleted yeast; S. cerevisiae sdo1-depleted JHY4D growth rescue, OD600 30 h; active compounds read high; pdr5 snq2 efflux-pump mutant strain; z-score at 10 µM; actives 0.21% (n = 140,000);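 active = z-score above 3 at both the 24 hr and the 30 hr optical density reads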
A number is an active result.

For CC1CCCC(C)N1C(=O)c1cc(-c2ccc(Cl)c(Cl)c2)on1 (stereo not drawn) the results were Yeast life ext inactive, Yeast growth inh inactive, RAM network inh 10.6 and SDO1 yeast rescue inactive.
`O=C(NCc1cccnc1)Nc1ccccc1` gave RAM network inh inactive.
`CCCn1c(C)cc(C(=O)CSc2nc3ccccc3c(=O)n2Cc2ccco2)c1C` gave Yeast life ext inactive, Yeast growth inh inactive, RAM network inh 9.3 and SDO1 yeast rescue inactive.
Screening O=C(O)CC/C(=N\Nc1ccc(S(=O)(=O)N2CCCC2)cc1[N+](=O)[O-])c1cccs1 returned Yeast life ext inactive, Yeast growth inh inactive, RAM network inh inactive and SDO1 yeast rescue inactive.
Screening N#Cc1c2nc3ccccc3nc2n2cc(NC(=O)c3ccc(F)cc3)ccc12 returned Yeast life ext inactive, Yeast growth inh inactive, RAM network inh 9.8 and SDO1 yeast rescue inactive.
`COc1cccc(/C=C/C(=O)OCC(=O)NCc2ccc(Cl)cc2)c1` gave RAM network inh inactive.
Nc1nc(-c2ccccc2)c(N=Nc2cccc3ccccc23)s1 was read as Yeast life ext inactive, Yeast growth inh inactive, RAM network inh inactive and SDO1 yeast rescue inactive.
Screening Cc1ccc(-n2c(C)cc(C(=O)NS(=O)(=O)c3ccc(C)cc3)c2C)cc1 returned Yeast life ext inactive, Yeast growth inh inactive, RAM network inh 8.6 and SDO1 yeast rescue inactive.
Screening Cc1ccc(Oc2ccc(Cl)cc2NC(=O)c2ccc(F)cc2F)cc1 returned Yeast life ext inactive, Yeast growth inh inactive, RAM network inh 8.9 and SDO1 yeast rescue inactive.
CCOC(=O)c1nn(-c2cccc(OC)c2)c2nc(CC)c(C#N)c(=O)n12 was read as Yeast life ext inactive, Yeast growth inh inactive, RAM network inh 8.4 and SDO1 yeast rescue inactive.
`COc1ccc(N2CCN(C(=O)Cn3cnc4c3c(=O)n(C)c(=O)n4C)CC2)cc1` gave RAM network inh inactive.
`CCOC(=O)CSC1=C(C#N)C(c2ccc(OC)cc2)C2=C(CC(C)(C)CC2=O)N1` (stereo not drawn) gave Yeast life ext inactive, Yeast growth inh inactive, RAM network inh inactive and SDO1 yeast rescue inactive.
`CCSc1nc2n(n1)C(c1cccc(F)c1)C1=C(CCCC1=O)N2` (stereo not drawn) gave Yeast life ext inactive, Yeast growth inh inactive, RAM network inh inactive and SDO1 yeast rescue inactive.
Cc1nnc(SCc2ccccc2)nc1/C=C/NOCc1ccc(Cl)cc1Cl was read as Yeast life ext inactive, Yeast growth inh inactive, RAM network inh 8.5 and SDO1 yeast rescue inactive.
`COc1ccc(C2CC(c3ccccc3)=NN2C(=O)CSc2ncn[nH]2)cc1` (stereo not drawn) gave RAM network inh inactive.
`O=C(Oc1ccccc1/C=C\C(=O)c1cc2ccccc2o1)c1ccccc1` gave Yeast life ext inactive, Yeast growth inh inactive, RAM network inh inactive and SDO1 yeast rescue inactive.
For CCCCCCn1c(=O)c(-c2ccccc2)c(O)c2ccccc21 the results were Yeast life ext inactive, Yeast growth inh inactive, RAM network inh 9.5 and SDO1 yeast rescue inactive.
Screening N#CCCN1CCN(S(=O)(=O)c2ccc3c(c2)OCCCO3)CC1 returned Yeast life ext inactive, Yeast growth inh inactive, RAM network inh inactive and SDO1 yeast rescue inactive.
O=C(Nc1nc(-c2cc3ccccc3o2)cs1)c1ccc(S(=O)(=O)N2CCCC2)cc1 was read as Yeast life ext inactive, Yeast growth inh inactive, RAM network inh inactive and SDO1 yeast rescue inactive.
For O=C(CSc1ccc2c(c1)OCCO2)NCCc1ccc(Cl)cc1Cl the results were Yeast life ext inactive, Yeast growth inh inactive, RAM network inh 8.4 and SDO1 yeast rescue inactive.
CC1CC(N(C(=O)C2CC2)c2ccccc2)c2ccccc2N1C(=O)C1CC1 (stereo not drawn) was read as Yeast life ext inactive, Yeast growth inh inactive, RAM network inh inactive and SDO1 yeast rescue inactive.
Cc1ccc(/C(C#N)=C\c2cn(C)c3ccccc23)cc1 was read as Yeast life ext inactive, Yeast growth inh inactive, RAM network inh 8.9 and SDO1 yeast rescue inactive.
`COc1ccccc1NC(=O)c1c(Nc2ccccc2F)sc(C(=O)Nc2cccc(Cl)c2)c1N` gave Yeast life ext inactive, Yeast growth inh inactive, RAM network inh 10.8 and SDO1 yeast rescue inactive.
For O=C(C(Cc1ccccc1)n1cccc1)N1CCN(Cc2ccccc2)CC1 (stereo not drawn) the results were Yeast life ext inactive, Yeast growth inh inactive, RAM network inh inactive and SDO1 yeast rescue inactive.
`Clc1ccc2nnnc(-c3ccccc3)c2c1` gave Yeast life ext inactive, Yeast growth inh 45.5, RAM network inh inactive and SDO1 yeast rescue inactive.
For Cc1n[nH]c(=O)n1-c1cccc(C(F)(F)F)c1 the results were Yeast life ext 74.8, Yeast growth inh inactive, RAM network inh inactive and SDO1 yeast rescue inactive.
